For one series, the system named is L1210. Put plainly: Tested in vitro for inhibitory activity against L1210 murine leukemia. It counts as functional, cell-based. Particulars: Mus musculus. The procedure, abridged:
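L1210 suspension cells grown in McCoy's 5A with 10% horse serum, 10% CO2, 37 °C. Drug dissolved in water and added to 10^5 cells/tube at final 0.01, 0.1, 1 and 10 µg/mL.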

For another series, the system named is LoVo. Description: Tested in vitro for cytotoxic activity against Human colon Adenocarcinoma sensitive cell line (LoVo). It counts as functional, cell-based. An outline of the steps: (§1)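 LoVo and doxorubicin-resistant LoVo/Dx colon cells grown in Ham's F12 with 10% fetal calf serum, glutamine, vitamins and Hepes at 37 °C. 2.5 × 10^5 cells/mL plated and preincubated 24 h, then exposed to drug for 144 h. MTT read-out at 570 nm. IC50 (µg/mL) derived; resistance index = IC50 resistant / IC50 sensitive line.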

A short description of series [1]: The compound was tested for antitumor activity against P388 murine leukemia by measuring maximum tolerated dose. It counts as ADME, organism-based. Particulars: mouse, in vivo; read-out: LD10. An outline of the steps:
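CD2F1 mice were given 10^6 P388 cells iv, followed by iv treatment on days 1, 4 and 7 after transplantation. Mice were observed daily for toxicity and survival for 60 days. The value is the maximum tolerated dose, taken as LD10, or else the maximum dose administered.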

The next series has as its system LoVo/DX (Homo sapiens). Description: Tested in vitro for cytotoxic activity against Doxorubicin resistant Human colon Adenocarcinoma cell line.
The nature of series [2]: Resistance index is the ratio of IC50 of resistant cell line/IC50 of sensitive cell line. It counts as functional. An outline of the steps: as §1
The next series is filed under the species Mus musculus. Put plainly: The compound was tested for antitumor activity against P388 murine leukemia. It counts as functional. The procedure, abridged:
(§2)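 P388 cells kept by serial ip passage (10^5 cells) in DBA2 male mice. CD2F1 mice inoculated iv with 10^6 cells on day 0. Drug given iv on days 1, 4 and 7. Daily observation for toxicity and survival over 60 days. Median survival time per group, expressed as %T/C = MST treated/MST control × 100.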

The subject of another series is P388. Description: Tested for antitumor activity against P388 murine leukemia. It counts as functional, Mus musculus. An outline of the steps:
as §2

In brackets after ≈: the same amount, converted by molar mass.

Usually IC50 stands for the point on the concentration scale where inhibition reaches its midpoint. As a reminder, the T/C is the ratio of treated to control. Consider `NCCCCNc1ccc(NCCCCN)c2c1C(=O)c1ccncc1C2=O`, for which the figures for the IC50 with L1210, in the series with LoVo and with LoVo/DX (Homo sapiens) were 1.5 µg/mL (≈ 3.93 µM), 2.27 µg/mL (≈ 5.95 µM) and 0.83 µg/mL (≈ 2.18 µM), respectively. For the same molecule, the MTD in series [1] came to 35 mg/kg/day. In series [2], the Ratio came out at 0.4. The molecule further came in with a T/C in the series listed under Mus musculus of 100%.
As for `O=C1c2ccncc2C(=O)c2c(NCCOCCO)ccc(NCCOCCO)c21`, the IC50 in the series with LoVo came out at 8.7 µg/mL (≈ 20.9 µM); in the series with LoVo/DX (Homo sapiens), 267 µg/mL (≈ 642 µM). In series [2], the Ratio turned out to be 31.
With `CN(C)CCNc1ccc(NCCN(C)C)c2c1C(=O)c1cc[n+]([O-])cc1C2=O`, the concentration for half-maximal inhibition (IC50) in the series on LoVo worked out at 0.44 µg/mL (≈ 1.11 µM); in the series with LoVo/DX (Homo sapiens), 2.6 µg/mL (≈ 6.54 µM). This molecule came in with a T/C in the series on P388 of 122%. Besides, the MTD in series [1] turned out to be 40 mg/kg/day. In addition, the Ratio in series [2] worked out at 6.
Consider `CC(C)N(CCNc1ccc(NCCN(C(C)C)C(C)C)c2c1C(=O)c1ccncc1C2=O)C(C)C`, for which the IC50 came to 1.8 µg/mL (≈ 3.65 µM) with L1210, 2.5 µg/mL (≈ 5.06 µM) in the series on LoVo and 2.8 µg/mL (≈ 5.67 µM) in the series with LoVo/DX (Homo sapiens). Further, the Ratio in series [2] is on record as 1.1.
Turning to `O=C1c2ccncc2C(=O)c2c(NCCNCCO)ccc(NCCNCCO)c21`, the results for the half-maximal inhibitory concentration (IC50) with L1210, with LoVo and in the series with LoVo/DX (Homo sapiens) were 0.06 µg/mL (≈ 0.145 µM), 1.3 µg/mL (≈ 3.14 µM) and 99.5 µg/mL (≈ 241 µM), respectively. The T/C in the series with P388 is given as 118%. Further, the MTD in series [1] turned out to be 40 mg/kg/day. In addition, the Ratio in series [2] is recorded as 76.
Turning to `CC(C)NCCNc1ccc(NCCNC(C)C)c2c1C(=O)c1ccncc1C2=O`, the IC50 in the series on L1210 was found to be 0.03 µg/mL (≈ 0.0733 µM); in the series on LoVo it was 0.3 µg/mL (≈ 0.733 µM); in the series with LoVo/DX (Homo sapiens) it was 3.4 µg/mL (≈ 8.3 µM). Besides, the Ratio in series [2] is 11.
The like results for `CCCNCCNc1ccc(NCCNCCC)c2c1C(=O)c1ccncc1C2=O` were, in that order, 0.04 µg/mL (≈ 0.0977 µM), 0.2 µg/mL (≈ 0.488 µM), 2.8 µg/mL (≈ 6.84 µM) and 14.
For `CN(C)CCCNc1ccc(NCCCN(C)C)c2c1C(=O)c1ccncc1C2=O`, in that order: 0.3 µg/mL (≈ 0.733 µM), 0.15 µg/mL (≈ 0.366 µM), 0.36 µg/mL (≈ 0.879 µM) and 2.4.
Regarding `COCCNCCNc1ccc(NCCNCCOC)c2c1C(=O)c1ccncc1C2=O`, inhibition in the series with L1210 was half-maximal at 0.44 µg/mL (≈ 0.997 µM) (IC50).
Take `NCCCNc1ccc(NCCCN)c2c1C(=O)c1ccncc1C2=O`: the IC50 with L1210 is 0.1 µg/mL (≈ 0.283 µM); in the series on LoVo it was 2.1 µg/mL (≈ 5.94 µM); with LoVo/DX (Homo sapiens) it was 54.5 µg/mL (≈ 154 µM). Besides, in the series on P388, the T/C was determined as 155%. For the same molecule, in series [1], the MTD was 40 mg/kg/day. Also, the Ratio in series [2] was 26.
With `NCCNc1ccc(NCCN)c2c1C(=O)c1cc[n+]([O-])cc1C2=O`, the IC50 worked out at 7.3 µg/mL (≈ 21.4 µM) with LoVo and 62.6 µg/mL (≈ 183 µM) in the series on LoVo/DX (Homo sapiens). Further, the T/C in the series on P388 is on record as 200%. In series [1], the MTD came out at 60 mg/kg/day. Also, the Ratio in series [2] is 10.
Regarding `O=C1c2ccncc2C(=O)c2c(NCCN3CC3)ccc(NCCN3CC3)c21`, in the series with L1210, inhibition was half-maximal at 0.002 µg/mL (≈ 0.0053 µM) (IC50).

Source of the values: ChEMBL document CHEMBL1127837, “6,9-Bis[(aminoalkyl)amino]benzo[g]isoquinoline-5,10-diones. A novel class of chromophore-modified antitumor anthracene-9,10-diones: synthesis and antitumor evaluations” (J Med Chem, 1994).
